Compound activity from PubChem.
Shown are actives, neighbours in structure and some others; about 3.1% of the full set was active somewhere.
KCNK3 inh: human KCNK3 channel inhibition, primary screen; O14649; AID 602410; 340,000 compounds, 0.84% hits; B-score at 10 µM; CHO-KCNK3 thallium flux, FluxOR fluorescence; hits give low values;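 active = B-score under library mean minus 4 SD, starting fluorescence ratio at most library mean plus 5 SD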;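 note: more negative B-score means stronger inhibition of thallium flux through KCNK3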
KCNK9 block: blocks the human KCNK9 two-pore domain potassium channel; HEK293 KCNK9, FluxOR thallium flux fluorescence; hits give low values; AID 488922; 310,000 compounds, 1.2% hits; Q9NPC2; B-score at 10 µM;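 active = ratio B-score over 3 SD below the library mean, with starting fluorescence within 5 SD of its mean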;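 note: negative B-score means less thallium flux so channel inhibition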
Target sequence (Q9NPC2 whole entry, looked up, the tested form may be a part): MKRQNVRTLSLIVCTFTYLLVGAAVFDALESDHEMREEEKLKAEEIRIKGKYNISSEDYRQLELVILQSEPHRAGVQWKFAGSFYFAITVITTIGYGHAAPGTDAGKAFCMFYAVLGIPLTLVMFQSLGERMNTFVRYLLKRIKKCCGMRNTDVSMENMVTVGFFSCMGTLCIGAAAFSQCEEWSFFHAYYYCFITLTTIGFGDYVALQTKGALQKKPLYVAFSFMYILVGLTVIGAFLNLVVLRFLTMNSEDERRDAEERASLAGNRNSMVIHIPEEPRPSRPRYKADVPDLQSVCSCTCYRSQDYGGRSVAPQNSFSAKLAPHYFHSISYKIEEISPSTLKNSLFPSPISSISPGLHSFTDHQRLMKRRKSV
hERG rescue: compounds protecting human hERG from proarrhythmic drug block; AID 1511; activation (rescue from dofetilide block), less the hit threshold, % at 10 µM; Q12809; 310,000 compounds, 0.51% hits; CHO-hERG, FluxOR thallium flux, dofetilide IC70 present;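 active = activation above the mean of controls blocked by dofetilide plus 5 SD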;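 note: thallium influx through hERG after potassium depolarization seen as dye fluorescence rise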
KCNQ1 act: human KCNQ1 channel potentiation or activation. B-score at 10 µM. 310,000 compounds, 0.35% hits. CHO-K1 KCNQ1, thallium flux FluxOR fluorescence; hits give high values. P51787;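 active = fluorescence ratio B-score, a plate-corrected score, at least three library SD, with initial intensity B-score within 5 SD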
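Assay system: CHO-K1 cells stably expressing KCNQ1; Medium: assay buffer with matched DMSO; Also added: K+/Tl+ depolarizing stimulus; Dosing: single dose; Timing: dye 90 min, compound 20 min, room temperature; Measured by: kinetic FluxOR thallium fluorescence, 10-s 1-Hz baseline, 110-s post-stimulus read; Read-out: peak-minus-minimum fluorescence over initial fluorescence, negative-control normalized, B-scored.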
KCNQ1 inh: blocks the human KCNQ1 potassium channel. CHO-K1 KCNQ1, FluxOR thallium flux fluorescence; hits give high values. B-score at 10 µM. 310,000 compounds, 1.3% hits. AID 2642;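 active = compounds whose thallium flux B-score, printed positive for inhibition, exceeds three library SD while starting fluorescence stays within three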;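 note: channel opened by potassium depolarization with thallium stimulus after 20 min compound exposure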
A number is an active result; 0 = inactive; - = no result shown.

SMILES	KCNK3 inh	KCNK9 block	hERG rescue	KCNQ1 act	KCNQ1 inh
Cc1cc(SCC(=O)OCC(=O)NCC2CCCO2)c(C)cc1Br (configuration not stated)	0	0	0	0	0
COc1ccc(CC(=O)c2ccc(O)cc2O)cc1	0	0	0	0	0
Cc1ccc(S(=O)(=O)N2CCCC2)cc1C(=O)NCC(C)(C)N1CCOCC1	0	-	-	-	-
O=C(O)c1ccc(Nc2ncc([N+](=O)[O-])cc2[N+](=O)[O-])cc1	0	0	0	0	0
S=C(NCc1cccs1)Nc1cccc(Cl)c1	0	0	0	0	0
CCOC(=O)c1ccc(N(CC2CO2)S(=O)(=O)c2ccc(C)cc2)cc1 (configuration not stated)	0	-	-	-	-
Cc1ccc(SCc2nn(C)c(Cl)c2C=O)cc1	0	0	0	0	0
COc1ccc(S(=O)(=O)NCc2ccc(C(=O)NCc3cccnc3)cc2)cc1	-	0	0	0	0
S=C(NNc1ccnc2cc(Cl)ccc12)Nc1ccccc1Cl	0	0	0	0	8
CC1CCCC(NC(=S)NC(=O)c2ccccc2Br)C1C (configuration not stated)	0	0	7.2	8	0
O=C(Cn1c(=O)c2c(ncn2Cc2ccccc2)n(Cc2ccccc2)c1=O)N1CCc2ccccc21	0	0	0	7	0
Cn1c(SCc2c(Cl)cccc2Cl)nc(C(F)(F)F)cc1=O	0	-6.7	0	0	0
Cc1cccc(NC(=O)CSCC(=O)Nc2cc(S(=O)(=O)N3CCOCC3)ccc2N2CCCC2)c1	0	0	0	0	0
Cc1ccc(C)c(N2CCN(c3ncccc3[N+](=O)[O-])CC2)c1	0	-6.6	0	0	0
CCCCCCC(=O)Nc1nc(C)c(-c2csc(Nc3cc(OC)ccc3OC)n2)s1	0	0	0	0	0
Cc1ccc(C2=NN(CC(=O)NCc3ccccn3)C(=O)CC2)cc1	0	0	0	0	0
CCOC(=O)N1CCC(N2Cc3cccc(C(=O)NCc4ccc(C)cc4)c3C2=O)CC1	0	0	0	0	0
C=CCn1c(SCN2C(=O)c3ccccc3C2=O)nc2ccc(Cl)cc2c1=O	0	0	0	9	0
O=C(COc1ccc(F)cc1)N1c2ccccc2CCc2ccccc21	0	0	0	0	0
CC1(CCc2ccccc2)NC(=S)N(c2ccc(Cl)cc2)N1 (configuration not stated)	0	0	0	0	0
CCOC(=O)c1c(NC(=O)C(C)N2CCN(C(=O)c3ccco3)CC2)sc2c1CCCC2 (configuration not stated)	0	0	0	15	0
Cc1ccc(-n2ncc3c(NNC(=O)c4cccs4)ncnc32)cc1	0	0	5.7	0	0
CC1CCC(NC(=O)c2cc(C3CC3)nn2-c2ccccc2)CC1 (configuration not stated)	0	-	-	-	-
CC(=O)N1CCN(C(=O)CSc2cc(C)c(Br)cc2C)CC1	0	0	0	0	0
O=C(CCc1ccccc1Cl)Nc1cc(S(=O)(=O)N2CCOCC2)ccc1N1CCCC1	0	-	-	-	-
SMILES	KCNK3 inh	KCNK9 block	hERG rescue	KCNQ1 act	KCNQ1 inh
O=[N+]([O-])c1ccc(C2CC(c3ccccc3)=Nc3ccccc3S2)cc1 (configuration not stated)	0	-7.9	0	0	0
CC(C)c1ccc(S(=O)(=O)Nc2ccc(SC(F)F)cc2)cc1	0	0	0	0	0
CCOc1ccccc1NC(=O)c1cccc(S(=O)(=O)N(Cc2ccccc2)c2ccccc2OC)c1	0	-6.9	0	0	0
Cn1nc(N)c2c(-c3ccccc3)c(C#N)c(N)nc21	0	0	0	0	0
C=CCc1ccccc1OCC(=O)NNC(=S)NCc1ccccc1	0	0	0	0	0
CC(C)(C)OC(=O)NCCCC[C@H](NC(=O)c1nc[nH]c1C(=O)N[C@@H](CCCCNC(=O)OC(C)(C)C)C(=O)OC(C)(C)C)C(=O)OC(C)(C)C	0	-7	0	0	0
COc1ccc(NC(=S)NC(=O)c2ccc(Br)o2)cc1	0	0	9.4	17	0
O=C(c1ccco1)N1CCN(C(=O)c2ccc(COc3ccc4c(c3)CCC4)o2)CC1	0	-8	0	0	0
CCOC(=O)c1cnc(-n2nc(C)cc2C)nc1NNc1cc(-c2ccccc2)nc(C)n1	-	0	0	0	6
Cc1c(N2C(=O)/C(=C/C3CC=CCC3)SC2=S)c(=O)n(-c2ccccc2)n1C (configuration not stated)	0	0	0	0	0
CCOC(=O)/C(C)=N/NC(=O)c1ccc([N+](=O)[O-])cc1	0	0	10	11	0
COc1cccc(OCCNS(=O)(=O)c2ccccc2[N+](=O)[O-])c1	0	-	-	-	-
Cc1ccc(/C=C/C2=NN(Cc3ccccc3Cl)C(=O)CC2)cc1	0	0	0	0	11
O=C(c1ccc(Cl)c(S(=O)(=O)N2CCc3ccccc32)c1)N1CCN(c2ccccc2O)CC1	0	-	-	-	-
O=C1NC(=Nc2ccccc2Cl)S/C1=C\c1ccc(C(=O)O)cc1	0	0	0	0	0
Cc1ccc(Cn2c(SCC(=O)NCC3CCCO3)nc3c2c(=O)n(C)c(=O)n3C)cc1 (configuration not stated)	0	0	0	0	0
CCOc1ccc(CN(C)Cc2cc(=O)oc3cc(C)c(Cl)cc23)cc1	0	0	0	0	0
COc1cccc(CN2CCN(Cc3cc4ccccc4[nH]3)CC2CCO)c1 (configuration not stated)	0	0	0	13	0
CCN1CCN(CCCNC(=O)c2ccc(/C=C3/Sc4ccccc4N(Cc4ccccc4F)C3=O)cc2)CC1	0	-6.7	0	0	7
CC(C)C(=O)Nc1c(-c2ccccc2F)c(=O)c2ccccc2n1C	0	0	16.5	15	0
CCc1ccccc1NC(=O)c1cc(S(=O)(=O)N(C)C)ccc1N1CCCC1	0	0	0	0	0
CCC(C)Sc1cccc(-c2nc3ccc(C)cn3c2NCc2ccccc2)c1 (configuration not stated)	0	0	0	0	7
C[C@H]([C@H](O)c1ccccc1)N(C)C(=O)CN	0	0	0	0	0
Cc1ccc2[nH]c(=O)c(C(c3nnnn3C3CCCC3)N(Cc3cccnc3)Cc3ccco3)cc2c1 (configuration not stated)	0	0	0	0	0
O=C(Nc1ccc(Nc2ccccc2)cc1)c1ccc(Br)o1	0	-7.7	0	0	0
Cc1c(C(=O)Nc2ccc(F)c(F)c2)oc2ccc(S(=O)(=O)N3CCCCC3)cc12	-10.1	0	0	0	0
O=C(N/N=C\c1ccc(-c2ccccc2[N+](=O)[O-])o1)C1COc2ccccc2O1 (configuration not stated)	0	-6.8	0	0	0
CCOc1cc(C2C(C(=O)OC)=C(C)N=C3SC(C)C(=O)N32)ccc1OC(C)=O (configuration not stated)	0	0	0	0	0
N/C(=N\O)c1ccc(NC(=O)c2cccs2)cc1	0	0	46	0	0
CCCCOC(=O)c1ccc(NC(=S)NC(=O)c2ccco2)cc1	0	0	0	11	0
